Results from ChEMBL document CHEMBL5096231, “Covalently Conjugated NOD2/TLR7 Agonists Are Potent and Versatile Immune Potentiators” (J Med Chem, 2022).
The source made the active and inactive calls. No cut-off for these calls is given here.

Assays:
RAW-Blue = experiment: Activation of NF-kappaB transcriptional activity in mouse RAW-Blue cells expressing NOD2 and TLR7 at 1 uM incubated for 18 hrs by quanti-blue/SEAP-based spectrophotometry analysis; format: cell-based; conditions: filed as activator
Outline: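 RAW-Blue cells pretreated 1 h with NOD2 antagonist SG84 (5 μM), TLR7 antagonist M5049 (1 μM), both, or neither, then given compound or 0.1% DMSO vehicle; 18 h at 37 °C, 5% CO2 in growth medium without Normocin/Zeocin. Supernatant mixed with QUANTI-Blue for 2 h at 37 °C, SEAP read at 630 nm. Activity relative to vehicle; three independent experiments, mean ± SEM.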

PBMC [1] = experiment: Immunostimulatory activity in human PBMC cells assessed as increase in IL-1beta production at 1 uM incubated for 18 hrs by flow cytometry analysis; format: functional, cell-based
Outline: (§1)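 PBMCs at 1 × 10^6 cells/mL treated with compound (1 μM), LPS (1 μg/mL) or 0.1% DMSO vehicle; cell-free supernatants collected after 18 h at 37 °C, 5% CO2. Cytokines quantified by human inflammatory cytokine bead array on flow cytometry with recombinant standard curves. Four independent experiments, mean ± SEM.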

PBMC [2] = experiment: Immunostimulatory activity in human PBMC cells assessed as increase in IL-6 production at 1 uM incubated for 18 hrs by flow cytometry analysis; format: functional, cell-based; outline: as §1
PBMC [3] = experiment: Immunostimulatory activity in human PBMC cells assessed as increase in IL-8 production at 1 uM incubated for 18 hrs by flow cytometry analysis; format: functional, cell-based; outline: as §1
PBMC [4] = experiment: Immunostimulatory activity in human PBMC cells assessed as increase in IL-10 production at 1 uM incubated for 18 hrs by flow cytometry analysis; format: functional, cell-based; outline: as §1
PBMC [5] = experiment: Immunostimulatory activity in human PBMC cells assessed as increase in TNF production at 1 uM incubated for 18 hrs by flow cytometry analysis; format: functional, cell-based; outline: as §1
PBMC [6] = experiment: Immunostimulatory activity in human PBMC cells assessed as increase in IL12p70 production at 1 uM incubated for 18 hrs by flow cytometry analysis; format: functional, cell-based; outline: as §1
K562 = experiment: Cytotoxicity against human K562 cells cocultured with human PBMC cells assessed as inhibition of cell proliferation at 0.01 to 1 uM incubated with PBMC cells for 18 hrs followed by co-incubation with K562 cells for 4 hrs by SYTOX blue staining based flow cytometric analysis; format: functional; conditions: dose 0.01-1 µM
Outline: (§2)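 Human PBMCs (Ficoll-isolated, healthy donors) pretreated 18 h in duplicate with compound (1 nM–1 μM) or 0.1% DMSO. CFSE-labelled K562 or MEC1 target cells then added, effector:target 40:1, 4 h at 37 °C. Sytox blue staining, flow cytometry; CFSE+Sytox+ cells counted as dead. Expressed relative to vehicle; three independent experiments, mean ± SEM.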

MEC1 = experiment: Cytotoxicity against human MEC1 cells cocultured with human PBMC cells assessed as inhibition of cell proliferation at 0.01 to 1 uM incubated with PBMC cells for 18 hrs followed by co-incubation with MEC-1 cells for 4 hrs by SYTOX blue staining based flow cytometric analysis; format: functional; conditions: dose 0.01-1 µM; outline: as §2
[7] = Induction of activation of human CD56+ CD3- NK cells co-cultured with human PBMC cells assessed as increase in CD69 expression at 1 uM incubated for 24 hrs by flow cytometry analysis (reference value: 2.7%); format: functional, Natural killer cell
[8] = Induction of activation of human CD56+ CD3- NK cells co-cultured with human PBMC cells assessed as increase in CD107a expression at 1 uM incubated for 24 hrs by flow cytometry analysis (reference value: 1.5%); format: functional, Natural killer cell
[9] = Induction of activation of human CD56+ CD3- NK cells co-cultured with human PBMC cells assessed as increase in IFN-gamma expression at 1 uM incubated for 24 hrs by flow cytometry analysis (reference value: 0.04%); format: functional, Natural killer cell
[10] = (§3) Induction of mouse ovalbumin specific CD4+ T cell activation assessed as increase in CD25 expression at 1 uM preincubated for 18 hrs with mouse BDMC cells in presence of ovalbumin followed by washout and further coincubated with CD4+ T cells and measured after 72 hrs by flow cytometry analysis (reference value: 10.9%); format: functional, CD4+ve Th
Outline: (§4)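 C57BL/6 BMDCs (GM-CSF 7 days, >90% CD11c+) pulsed 18 h with 1 μM compound, LPS 1 μg/mL or 0.1% DMSO plus OVA 50 μg/mL, washed. 1 × 10^4 BMDCs cocultured 72 h with 5 × 10^4 CFSE-labelled OT-II CD4+ or OT-I CD8+ T cells. Flow: live Thy1.2+ CD4+ or CD8+ cells scored as CD25+ CFSElow. Duplicates of two experiments.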

[11] = as §3, with “specific CD8-positive” for “specific CD4+”, “value: 12.6%)” for “value: 10.9%)”; format: functional; outline: as §4
CD4+ve Th [12] = experiment: Induction of mouse ovalbumin specific CD4+ T cell activation assessed as increase in IL-6 expression at 1 uM preincubated for 18 hrs with mouse BDMC cells in presence of ovalbumin followed by washout and further coincubated with CD4+ T cells and measured after 72 hrs; format: functional, cell-based
Outline: (§5)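 Supernatants taken after the 72 h coculture of washed BMDCs (18 h pretreatment with 1 μM compound, LPS 1 μg/mL or vehicle, plus OVA 50 μg/mL) with OT-II CD4+ or OT-I CD8+ T cells. Cytokines measured by mouse Th1/Th2/Th17 cytometric bead array. Duplicates of two independent experiments, mean ± SEM.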

CD4+ve Th [13] = experiment: Induction of mouse ovalbumin specific CD4+ T cell activation assessed as increase in IL-17A expression at 1 uM preincubated for 18 hrs with mouse BDMC cells in presence of ovalbumin followed by washout and further coincubated with CD4+ T cells and measured after 72 hrs; format: functional, cell-based; outline: as §5
CD4+ve Th [14] = experiment: Induction of mouse ovalbumin specific CD4+ T cell activation assessed as increase in TNF expression at 1 uM preincubated for 18 hrs with mouse BDMC cells in presence of ovalbumin followed by washout and further coincubated with CD4+ T cells and measured after 72 hrs; format: functional, cell-based; outline: as §5
CD4+ve Th [15] = experiment: Induction of mouse ovalbumin specific CD4+ T cell activation assessed as increase in IFN-gamma expression at 1 uM preincubated for 18 hrs with mouse BDMC cells in presence of ovalbumin followed by washout and further coincubated with CD4+ T cells and measured after 72 hrs; format: functional, cell-based; outline: as §5
CD8-positive T cell [16] = experiment: Induction of mouse ovalbumin specific CD8-positive T cell activation assessed as increase in IL-6 expression at 1 uM preincubated for 18 hrs with mouse BDMC cells in presence of ovalbumin followed by washout and further coincubated with CD4+ T cells and measured after 72 hrs; format: functional, cell-based; outline: as §5
CD8-positive T cell [17] = experiment: Induction of mouse ovalbumin specific CD8-positive T cell activation assessed as increase in IL-17A expression at 1 uM preincubated for 18 hrs with mouse BDMC cells in presence of ovalbumin followed by washout and further coincubated with CD4+ T cells and measured after 72 hrs; format: functional, cell-based; outline: as §5
CD8-positive T cell [18] = experiment: Induction of mouse ovalbumin specific CD8-positive T cell activation assessed as increase in TNF expression at 1 uM preincubated for 18 hrs with mouse BDMC cells in presence of ovalbumin followed by washout and further coincubated with CD4+ T cells and measured after 72 hrs; format: functional, cell-based; outline: as §5
CD8-positive T cell [19] = experiment: Induction of mouse ovalbumin specific CD8-positive T cell activation assessed as increase in IFN-gamma expression at 1 uM preincubated for 18 hrs with mouse BDMC cells in presence of ovalbumin followed by washout and further coincubated […] and measured after 72 hrs; format: functional, cell-based; outline: as §5
Mus musculus [20] = experiment: Immuno-adjuvant activity in NIH/OlaHsd mouse assessed as increase in ovalbumin specific IgG production in sera at 50 ug, sc administered on day 0 and as booster dose on day 21 and 28 measured 7 days post last dose by ELISA; format: functional, organism-based; conditions: dose 50.0 µg, time 35.0 day
Mus musculus [21] = experiment: Immuno-adjuvant activity in NIH/OlaHsd mouse assessed as increase in ovalbumin specific Th2 associated IgG1 production in sera at 50 ug, sc administered on day 0 and as booster dose on day 21 and 28 measured 7 days post last dose by ELISA; format: functional, organism-based; conditions: dose 50.0 µg, time 35.0 day
Mus musculus [22] = experiment: Immuno-adjuvant activity in NIH/OlaHsd mouse assessed as increase in ovalbumin specific Th1 associated IgG2a production in sera at 50 ug, sc administered on day 0 and as booster dose on day 21 and 28 measured 7 days post last dose by ELISA; format: functional, organism-based; conditions: dose 50.0 µg, time 35.0 day
PBMC [23] = experiment: Upregulation of IFN-gamma gene transcription in human PBMC cells at 1 uM incubated for 18 hrs by KEGG analysis; format: functional, cell-based
Outline: (§6)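 PBMCs from three donors (2 × 10^6 cells/mL) exposed to 1 μM compound or 0.1% DMSO for 18 h at 37 °C. mRNA isolated, amplified, sequenced. DESeq2 differential expression, FDR <0.05 and fold change >2 or <0.5 versus vehicle; gene lists used for Metascape/KEGG enrichment.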

PBMC [24] = experiment: Upregulation of IL12A gene transcription in human PBMC cells at 1 uM incubated for 18 hrs by KEGG analysis; format: functional, cell-based; outline: as §6
PBMC [25] = experiment: Upregulation of IL12B gene transcription in human PBMC cells at 1 uM incubated for 18 hrs by KEGG analysis; format: functional, cell-based; outline: as §6
PBMC [26] = experiment: Upregulation of Tbx21 gene transcription in human PBMC cells at 1 uM incubated for 18 hrs by KEGG analysis; format: functional, cell-based; outline: as §6
PBMC [27] = experiment: Upregulation of CXCL9 gene transcription in human PBMC cells at 1 uM incubated for 18 hrs by KEGG analysis; format: functional, cell-based; outline: as §6
PBMC [28] = experiment: Upregulation of CXCL10 gene transcription in human PBMC cells at 1 uM incubated for 18 hrs by KEGG analysis; format: functional, cell-based; outline: as §6
PBMC [29] = experiment: Upregulation of CXCL11 gene transcription in human PBMC cells at 1 uM incubated for 18 hrs by KEGG analysis; format: functional, cell-based; outline: as §6
PBMC [30] = experiment: Upregulation of IL-17A gene transcription in human PBMC cells at 1 uM incubated for 18 hrs by KEGG analysis; format: functional, cell-based; outline: as §6
PBMC [31] = experiment: Upregulation of IL-17F gene transcription in human PBMC cells at 1 uM incubated for 18 hrs by KEGG analysis; format: functional, cell-based; outline: as §6
PBMC [32] = experiment: Upregulation of IL-22 gene transcription in human PBMC cells at 1 uM incubated for 18 hrs by KEGG analysis; format: functional, cell-based; outline: as §6
PBMC [33] = experiment: Upregulation of IL-26 gene transcription in human PBMC cells at 1 uM incubated for 18 hrs by KEGG analysis; format: functional, cell-based; outline: as §6
[34] = Cytotoxicity against HEK-Blue hNOD2 cells assessed as reduction in metabolic activity at 10 uM incubated for 18 hrs by MTS assay; format: toxicity, cell-based; conditions: human, hek-blue hnod2, 18 h
Outline: (§7)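 Cells (HEK-Blue NOD2, RAW-Blue or freshly isolated human PBMCs) seeded in duplicate and exposed to 10 μM compound or 0.1% DMSO vehicle for 18 h at 37 °C, 5% CO2. Metabolic activity then measured by CellTiter 96 AQueous One (MTS) assay.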

[35] = Cytotoxicity against mouse RAW-Blue cells assessed as reduction in metabolic activity at 10 uM incubated for 18 hrs by MTS assay; format: toxicity, cell-based; outline: as §7
[36] = Cytotoxicity against human PBMC cells assessed as reduction in metabolic activity at 10 uM incubated for 18 hrs by MTS assay; format: toxicity, cell-based; outline: as §7

## CCCCOc1nc(N)c2nc(O)n(Cc3ccc(C(=O)NCCOCCNC(=O)CC[C@@H](NC(=O)[C@@H](NC(=O)CNC(=O)/C=C/c4ccc(O)c(OC)c4)C(C)C)C(=O)OCC)cc3)c2n1
RAW-Blue
  Activity: Active
PBMC [1]
  Activity: Active
PBMC [2]
  Activity: Active
PBMC [3]
  Activity: Active
PBMC [4]
  Activity: Active
PBMC [5]
  Activity: Active
PBMC [6]
  Activity: Active
K562
  Activity: Active
MEC1
  Activity: Active
[7]
  Activity: 93%
[8]
  Activity: 4.7%
[9]
  Activity: 4.5%
[10]
  Activity: 28.9%
[11]
  Activity: 54.5%
CD4+ve Th [12]
  Activity: Active
CD4+ve Th [13]
  Activity: Active
CD4+ve Th [14]
  Activity: Active
CD4+ve Th [15]
  Activity: Active
CD8-positive T cell [16]
  Activity: Active
CD8-positive T cell [17]
  Activity: Active
CD8-positive T cell [18]
  Activity: Active
CD8-positive T cell [19]
  Activity: Active
Mus musculus [20]
  Activity: Active
Mus musculus [21]
  Activity: Active
Mus musculus [22]
  Activity: Active
PBMC [23]
  Activity: Active
PBMC [24]
  Activity: Active
PBMC [25]
  Activity: Active
PBMC [26]
  Activity: Active
PBMC [27]
  Activity: Active
PBMC [28]
  Activity: Active
PBMC [29]
  Activity: Active
PBMC [30]
  Activity: Active
PBMC [31]
  Activity: Active
PBMC [32]
  Activity: Active
PBMC [33]
  Activity: Active
[34]
  Activity: Non-Toxic
[35]
  Activity: Non-Toxic
[36]
  Activity: Non-Toxic

## CCOC(=O)CC[C@@H](NC(=O)[C@@H](NC(=O)CNC(=O)/C=C/c1ccc(O)c(OC)c1)C(C)C)C(=O)OCC
PBMC [3]
  Activity: Active
[7]
  Activity: 14%
[8]
  Activity: 1.1%
[9]
  Activity: 1.4%
[10]
  Activity: 12.6%
[11]
  Activity: 13.1%
[34]
  Activity: Non-Toxic
[35]
  Activity: Non-Toxic
[36]
  Activity: Non-Toxic
